Experimental data as given in ChEMBL document CHEMBL2163244, “Structure-guided design, synthesis and biological evaluation of novel DNA ligase inhibitors with in vitro and in vivo anti-staphylococcal activity” (Bioorg Med Chem Lett, 2012).
≈ marks a conversion by molar mass, not a printed value. Calls of active or inactive are those of the source. The rule behind the calls is not given here.

How the values were obtained:
[1] = Inhibition of Escherichia coli NAD-dependent DNA ligase
[2] = system: Escherichia coli; experiment: Antibacterial activity against tolC/rfaC-deficient Escherichia coli harboring ligA251 mutant; type: functional
Method in brief: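 MIC read-out. The E. coli strain carries only the ligA251 allele (L15F exchange), which gives more than 20-fold reduced ligation activity and sensitizes it to LigA inhibitors.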

[3] = Inhibition of Streptococcus pneumoniae NAD-dependent DNA ligase assessed as equilibrium dissociation constant
[4] = molecular target: DNA ligase (Staphylococcus aureus, UniProt Q9AIU7); experiment: Inhibition of Staphylococcus aureus NAD-dependent DNA ligase
DNA ligase, sequence (Q9AIU7 whole entry): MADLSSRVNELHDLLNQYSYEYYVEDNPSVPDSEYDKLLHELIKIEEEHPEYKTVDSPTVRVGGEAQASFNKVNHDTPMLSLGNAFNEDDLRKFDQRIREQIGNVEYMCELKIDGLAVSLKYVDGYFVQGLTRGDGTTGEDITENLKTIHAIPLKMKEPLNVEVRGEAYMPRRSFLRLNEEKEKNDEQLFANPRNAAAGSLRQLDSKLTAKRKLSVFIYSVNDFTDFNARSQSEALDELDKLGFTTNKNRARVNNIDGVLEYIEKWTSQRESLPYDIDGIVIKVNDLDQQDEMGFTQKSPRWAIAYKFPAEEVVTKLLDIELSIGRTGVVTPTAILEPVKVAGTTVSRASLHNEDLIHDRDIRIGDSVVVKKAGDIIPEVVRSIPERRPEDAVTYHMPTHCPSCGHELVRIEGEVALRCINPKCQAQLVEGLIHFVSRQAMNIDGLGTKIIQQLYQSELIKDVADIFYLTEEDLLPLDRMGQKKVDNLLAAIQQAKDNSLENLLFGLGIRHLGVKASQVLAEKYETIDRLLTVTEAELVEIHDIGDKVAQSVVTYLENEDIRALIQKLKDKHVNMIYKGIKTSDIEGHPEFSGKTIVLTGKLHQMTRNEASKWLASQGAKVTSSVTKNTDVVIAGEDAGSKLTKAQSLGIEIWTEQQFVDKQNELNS

[5] = system: Escherichia coli; experiment: Antibacterial activity against tolC/rfaC-deficient Escherichia coli harboring ligA251 mutant and pECLigA; type: functional
Method in brief: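 MIC read-out. The strain is the isogenic ligA251 E. coli strain, over-producing wild-type LigA from plasmid pECLigA, which gives high ligation activity.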

[6] = system: Escherichia coli; experiment: Antibacterial activity against tolC/rfaC-deficient Escherichia coli; type: functional
[7] = system: Haemophilus influenzae; experiment: Antibacterial activity against wild type Haemophilus influenzae A921 by CLSI dilution method; type: functional
[8] = molecular target: T1, Dihydrofolate reductase (Homo sapiens) (UniProt P00374); experiment: Inhibition of human DHFR
T1 sequence (whole entry): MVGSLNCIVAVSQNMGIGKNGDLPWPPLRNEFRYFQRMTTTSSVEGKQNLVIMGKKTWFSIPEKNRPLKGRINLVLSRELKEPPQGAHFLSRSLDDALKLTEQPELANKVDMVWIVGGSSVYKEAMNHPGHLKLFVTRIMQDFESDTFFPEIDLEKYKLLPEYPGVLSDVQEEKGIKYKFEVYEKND

[9] = Terminal half life in mouse at 10 mg/kg, sc; type: ADME, organism-based; set-up: dose 10 mg/kg, route subcutaneous; conditions: in vivo, read-out: beta t1/2 (converted)
[10] = Oral bioavailability in rat at 1 mg/kg; type: ADME, organism-based; conditions: in vivo
[11] = system: Staphylococcus aureus; experiment: Antibacterial activity against Staphylococcus aureus ATCC 25923 by CLSI dilution method in presence of 50% human serum; type: functional
Method in brief: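 MIC determined in the presence of 50% human serum.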

[12] = Cmax in mouse at 10 mg/kg, sc; type: ADME, organism-based; set-up: dose 10 mg/kg, route subcutaneous; conditions: in vivo
[13] = system: Streptococcus pneumoniae; experiment: Antibacterial activity against Streptococcus pneumoniae ATCC 49619 by CLSI dilution method; type: functional
[14] = Cmax in rat at 1 mg/kg, po; type: ADME, organism-based; set-up: dose 1 mg/kg, route oral; conditions: in vivo
[15] = Intrinsic clearance in rat liver microsomes; type: ADME, Microsome; conditions: read-out: CLH
[16] = molecular target: DNA ligase 1 (Homo sapiens) (UniProt P18858); experiment: Inhibition of human DNA Ligase 1
DNA ligase 1 (Homo sapiens), sequence (P18858 whole entry): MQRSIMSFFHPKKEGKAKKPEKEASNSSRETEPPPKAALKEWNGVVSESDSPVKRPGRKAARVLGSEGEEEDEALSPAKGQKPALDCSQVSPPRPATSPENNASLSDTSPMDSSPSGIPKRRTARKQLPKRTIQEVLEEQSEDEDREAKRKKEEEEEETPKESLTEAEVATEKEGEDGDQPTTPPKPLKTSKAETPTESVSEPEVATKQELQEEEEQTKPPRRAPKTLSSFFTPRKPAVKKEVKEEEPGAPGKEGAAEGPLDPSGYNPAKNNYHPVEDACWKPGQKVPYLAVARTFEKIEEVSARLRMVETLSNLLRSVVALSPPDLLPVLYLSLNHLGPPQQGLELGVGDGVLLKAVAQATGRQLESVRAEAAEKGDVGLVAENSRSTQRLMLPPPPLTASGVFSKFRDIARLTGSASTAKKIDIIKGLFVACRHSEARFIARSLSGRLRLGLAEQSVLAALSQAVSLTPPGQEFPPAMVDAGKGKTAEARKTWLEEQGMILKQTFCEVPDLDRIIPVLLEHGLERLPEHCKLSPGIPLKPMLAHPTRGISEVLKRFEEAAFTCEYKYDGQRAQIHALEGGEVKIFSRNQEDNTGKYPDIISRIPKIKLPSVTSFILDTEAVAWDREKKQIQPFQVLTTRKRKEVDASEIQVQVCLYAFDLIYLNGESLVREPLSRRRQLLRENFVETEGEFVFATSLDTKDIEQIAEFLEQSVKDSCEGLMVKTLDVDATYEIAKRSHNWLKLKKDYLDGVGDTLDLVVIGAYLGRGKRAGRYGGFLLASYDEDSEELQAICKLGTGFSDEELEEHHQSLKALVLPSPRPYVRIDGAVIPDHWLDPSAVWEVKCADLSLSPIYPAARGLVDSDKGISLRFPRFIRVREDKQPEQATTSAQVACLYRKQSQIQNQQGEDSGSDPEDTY

[17] = AUC (0 to infinity) in rat at 0.1 mg/kg, iv; type: ADME, organism-based; set-up: time infinity, dose 0.1 mg/kg, route intravenous; conditions: plasma
Method in brief: (§1)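 Rat intravenous PK: 0.1 mg/kg dose in 5% DMSO/28.5% HPBCD in water. Total plasma clearance is in mL/min/kg. Volume of distribution at steady state is in L/kg.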

[18] = system: Enterococcus faecium; experiment: Antibacterial activity against Enterococcus faecium A949 by CLSI dilution method; type: functional
[19] = system: Staphylococcus aureus; experiment: Antibacterial activity against […]-sensitive Staphylococcus aureus DM 11823; type: functional
[20] = Fraction unbound in rat plasma at 0.1 mg/kg, iv and 1 mg/kg, po; type: ADME, organism-based
[21] = system: Saccharomyces cerevisiae; experiment: Antifungal activity against Saccharomyces cerevisiae A136 expressing ATP-dependent DNA ligase by CLSI dilution method; type: functional
[22] = system: Staphylococcus aureus; experiment: Antibacterial activity against wild type Staphylococcus aureus ATCC 29213 by CLSI dilution method; type: functional
[23] = system: Acinetobacter baumannii; experiment: Antibacterial activity against Acinetobacter baumannii T6474 by CLSI dilution method; type: functional
[24] = system: Enterococcus faecalis; experiment: Antibacterial activity against Enterococcus faecalis ATCC 29212 by CLSI dilution method; type: functional
[25] = system: Klebsiella pneumoniae; experiment: Antibacterial activity against Klebsiella pneumoniae T6474 by CLSI dilution method; type: functional
[26] = Fraction unbound in mouse plasma at 10 mg/kg, sc; type: ADME, organism-based; set-up: dose 10 mg/kg, route subcutaneous
[27] = Terminal half life in rat at 0.1 mg/kg, iv and 1 mg/kg, po; type: ADME, organism-based; conditions: in vivo, read-out: beta t1/2 (converted)
[28] = system: Staphylococcus aureus; experiment: Antibacterial activity against Staphylococcus aureus A798 by CLSI dilution method; type: functional
[29] = AUC (0 to 24 hrs) in mouse at 10 mg/kg, sc; type: ADME, organism-based; set-up: time < 24 hr, dose 10 mg/kg, route subcutaneous; conditions: plasma
[30] = system: Clostridioides difficile; experiment: Antibacterial activity against Clostridium difficile ATCC A1148 by CLSI dilution method; type: functional
[31] = molecular target: Cytochrome P450 2D6 (Homo sapiens, UniProt P10635); experiment: Inhibition of human CYP2D6; type: ADME
Cytochrome P450 2D6, sequence (P10635 whole entry): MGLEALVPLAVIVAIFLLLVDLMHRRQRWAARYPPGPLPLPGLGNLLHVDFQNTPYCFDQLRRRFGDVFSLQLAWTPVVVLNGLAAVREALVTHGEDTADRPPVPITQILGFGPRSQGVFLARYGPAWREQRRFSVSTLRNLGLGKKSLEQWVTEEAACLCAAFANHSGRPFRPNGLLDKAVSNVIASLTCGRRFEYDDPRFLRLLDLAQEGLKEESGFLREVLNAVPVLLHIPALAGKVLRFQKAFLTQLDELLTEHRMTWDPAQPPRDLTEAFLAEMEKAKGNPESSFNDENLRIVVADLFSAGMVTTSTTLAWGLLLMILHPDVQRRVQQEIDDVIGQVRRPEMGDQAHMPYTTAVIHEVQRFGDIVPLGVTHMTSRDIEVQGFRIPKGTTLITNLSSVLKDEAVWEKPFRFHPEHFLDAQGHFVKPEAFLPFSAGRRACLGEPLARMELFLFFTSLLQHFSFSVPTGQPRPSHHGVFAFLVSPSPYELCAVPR

[32] = system: Rattus norvegicus; experiment: fAUC (0 to 24 hrs) in rat at 1 mg/kg, po; type: ADME, organism-based; set-up: dose 1 mg/kg, route oral; conditions: in vivo
[33] = molecular target: Cytochrome P450 3A4 (Homo sapiens, UniProt P08684); experiment: Inhibition of human CYP3A4; type: ADME
Cytochrome P450 3A4, sequence (P08684 whole entry): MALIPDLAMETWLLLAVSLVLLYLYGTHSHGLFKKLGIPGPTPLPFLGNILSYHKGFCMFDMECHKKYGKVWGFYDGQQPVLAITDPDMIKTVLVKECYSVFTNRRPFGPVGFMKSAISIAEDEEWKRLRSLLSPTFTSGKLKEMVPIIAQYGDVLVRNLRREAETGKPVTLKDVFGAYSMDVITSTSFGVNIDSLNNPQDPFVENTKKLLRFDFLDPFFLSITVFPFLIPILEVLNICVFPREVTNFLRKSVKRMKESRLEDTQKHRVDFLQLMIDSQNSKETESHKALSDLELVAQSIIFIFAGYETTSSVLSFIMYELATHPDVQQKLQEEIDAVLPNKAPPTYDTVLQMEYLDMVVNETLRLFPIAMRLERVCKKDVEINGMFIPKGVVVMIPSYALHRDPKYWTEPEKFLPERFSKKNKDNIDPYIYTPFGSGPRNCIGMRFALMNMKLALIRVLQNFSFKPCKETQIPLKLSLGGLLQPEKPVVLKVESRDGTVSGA

[34] = system: Rattus norvegicus; experiment: fAUC (0 to infinity) in rat at 0.1 mg/kg, iv; type: ADME, organism-based; set-up: dose 0.1 mg/kg, route intravenous; conditions: in vivo; method in brief: as §1
[35] = Total plasma clearance in rat at 0.1 mg/kg, iv and 1 mg/kg, po; type: ADME, organism-based; method in brief: as §1
[36] = system: Pseudomonas aeruginosa; experiment: Antibacterial activity against Pseudomonas aeruginosa ATCC 27853 by CLSI dilution method; type: functional
[37] = system: Moraxella catarrhalis; experiment: Antibacterial activity against Moraxella catarrhalis A894 by CLSI dilution method; type: functional
[38] = Selectivity ratio of IC50 for Streptococcus pneumoniae NAD-dependent DNA ligase to IC50 for Staphylococcus aureus NAD-dependent DNA ligase
[39] = system: Staphylococcus aureus; experiment: Antibacterial activity against Staphylococcus aureus ATCC 25923 by CLSI dilution method; type: functional
[40] = AUC (0 to 24 hrs) in rat at 1 mg/kg, po; type: ADME, organism-based; set-up: time < 24 hr, dose 1 mg/kg, route oral; conditions: plasma
[41] = system: Streptococcus pneumoniae; experiment: Antibacterial activity against wild type Streptococcus pneumoniae A-216 by CLSI dilution method; type: functional
[42] = molecular target: Cytochrome P450 2C9 (Homo sapiens, UniProt P11712); experiment: Inhibition of human CYP2C9; type: ADME
Cytochrome P450 2C9, sequence (P11712 whole entry): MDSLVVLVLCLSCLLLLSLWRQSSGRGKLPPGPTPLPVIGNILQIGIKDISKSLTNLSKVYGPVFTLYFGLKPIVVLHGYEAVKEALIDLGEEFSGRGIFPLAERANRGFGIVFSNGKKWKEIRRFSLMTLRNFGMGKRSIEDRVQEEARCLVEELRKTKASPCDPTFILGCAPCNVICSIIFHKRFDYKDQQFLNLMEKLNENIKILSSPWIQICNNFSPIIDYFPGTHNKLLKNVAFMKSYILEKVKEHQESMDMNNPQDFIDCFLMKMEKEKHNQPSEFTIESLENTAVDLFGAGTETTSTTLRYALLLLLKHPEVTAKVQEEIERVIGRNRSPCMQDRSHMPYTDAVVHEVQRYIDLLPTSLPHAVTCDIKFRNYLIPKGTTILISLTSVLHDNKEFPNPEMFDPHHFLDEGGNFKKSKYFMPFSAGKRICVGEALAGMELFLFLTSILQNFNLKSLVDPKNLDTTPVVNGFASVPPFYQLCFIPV

[43] = Intrinsic clearance in rat hepatocytes measured per 10^6 cells; type: ADME, cell-based, Hepatocyte; conditions: read-out: CLH
[44] = system: Staphylococcus aureus; experiment: Bacteriostatic activity against […]-sensitive Staphylococcus aureus DM 11823 in mouse neutropenic thigh infection model at 100 mg/kg, sc administered 2 hrs post infection measured after 24 hrs; type: functional, organism-based; set-up: dose 100 mg/kg
Method in brief: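 Neutropenic murine thigh infection with a quinolone-sensitive laboratory descendant of S. aureus DSM 11823. Inoculum 2×10^3 cfu given i.m. Compound given once at 100 mg/kg s.c., 2 h post-infection, in 5% DMSO/15% Solutol HS15 in water. Bacterial burden assessed 24 h after infection.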

[45] = system: Escherichia coli; experiment: Antibacterial activity against Escherichia coli ATCC 25922 by CLSI dilution method; type: functional
[46] = Volume of distribution at steady state in rat at 0.1 mg/kg, iv and 1 mg/kg, po; type: ADME, organism-based; conditions: in vivo, read-out: Vdss; method in brief: as §1

Nc1cc(-c2nc3ccccc3[nH]2)n[nH]c1=O
IC50 [1]: > 25000 nM
MIC [2]: 8 µg/mL (≈ 35.2 µM)
Kd [3]: 20 µM
IC50 [4]: 2500 nM
MIC [5]: 16 µg/mL (≈ 70.4 µM)
MIC [6]: > 16 µg/mL

NC(=O)c1cc2cc(Br)c(C(F)(F)F)nc2nc1N
MIC [7]: 0.125 µg/mL (≈ 0.373 µM)
inhibition [8]: inactive
half-life [9]: 174 min
bioavailability [10]: 80%
MIC [11]: 2 µg/mL
Cmax [12]: 7050 ng/mL
IC50 [1]: 300 nM
MIC [13]: 16 µg/mL (≈ 47.7 µM)
MIC [2]: 0.063 µg/mL (≈ 0.188 µM)
Cmax [14]: 410 ng/mL
microsomal CLint [15]: 20 µL/min/mg
inhibition [16]: inactive
AUC(0-inf) [17]: 150 ng·h/mL
MIC [18]: > 32 µg/mL
MIC [19]: 0.5 µg/mL (≈ 1.49 µM)
fraction unbound [20]: 0.14
MIC [21]: > 32 µg/mL
MIC [6]: 2 µg/mL (≈ 5.97 µM)
MIC [22]: 1 µg/mL (≈ 2.98 µM)
MIC [23]: > 32 µg/mL
MIC [24]: 8 µg/mL (≈ 23.9 µM)
MIC [25]: > 32 µg/mL
fraction unbound [26]: 0.046
half-life [27]: 138 min
MIC [28]: 1 µg/mL (≈ 2.98 µM)
AUC(0-t) at 24 h [29]: 84500 ng·h/mL
MIC [30]: 8 µg/mL (≈ 23.9 µM)
IC50 [31]: > 50 µM
fAUC [32]: 0.171 mg·h/L
IC50 [33]: > 50 µM
fAUC [34]: 0.021 mg·h/L
clearance [35]: 11 mL/min/kg
MIC [36]: > 32 µg/mL
MIC [37]: 8 µg/mL (≈ 23.9 µM)
Ratio IC50 [38]: 2
MIC [39]: 1 µg/mL (≈ 2.98 µM)
AUC(0-t) at 24 h [40]: 1220 ng·h/mL
MIC [41]: 2 µg/mL (≈ 5.97 µM)
IC50 [42]: > 50 µM
hepatocyte CLint [43]: 1.8 µL/min/1e6 cells
Activity [44]: Active
MIC [45]: > 32 µg/mL
Vd [46]: 0.71 L/kg
